Screening results (PubChem)
The entries come from a sample that favours hits as a whole.
XBP1 UPR activ = activators of adaptive arm of unfolded protein response (XBP1); CHO-XBP1 luciferase reporter, IRE1-XBP1 UPR activation, luminescence; percent of tunicamycin response, DMSO as zero; activation, % at 20 µM; 0.33% of 330,000 active;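 active = versus positive control, 20 µM dose yields 30% or more activation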
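Test system: CHO-XBP1 luciferase reporter cells | Buffer or medium: Serum-containing F12 medium, 10% FBS | Schedule: 6 h compound exposure at 37 °C, 5% CO2 | Detection: Steady-Glo luciferase glow luminescence, 10 min after reagent addition | Read-out basis: Activation, % of tunicamycin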
CHOP UPR activ = apoptotic UPR (CHOP) activation | 0.34% of 330,000 active | CHO-CHOP luciferase reporter, luminescence; percent of tunicamycin response over DMSO baseline | activation, % at 10 µM;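 active = at 10 µM dose, activation of 40% or more, normalized to positive control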
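assay system = CHO CHOP reporter cells | amount = 500 CHO-CHOP cells per well | buffer or medium = F12 with 10% FBS | incubation = 16-18 h cell attachment, then 6 h compound exposure, 37 °C | detection = luminescence read with Steady-Glo | read-out = percent activation relative to tunicamycin control | controls = tunicamycin high control, DMSO low control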
Jurkat NFkB inh = inhibitors of the PMA/ionomycin-induced NF-kB reporter in Jurkat cells. PMA/ionomycin-induced NF-kB luciferase reporter, luminescence. inhibition, % at 4 µM. 0.53% of 330,000 active; in the data active = inhibition above about 50%
CHOP inh = inhibitors of CHOP induction in ER stress response. CHO-K1 CHOP-promoter luciferase, tunicamycin-induced, 15-18 h. inhibition, % at 10 µM. 3.8% of 220,000 active;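 active = compounds that reduced the stress-induced luciferase reporter signal by more than about 70% of percent inhibition, limit read from the data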
697 NFkB inh = lowers PMA/ionomycin-induced NF-kB signal in 697 B cells. 697 B-cell NF-kB luciferase reporter, 16 h. AID 435022. inhibition, % at 4 µM. 0.33% of 330,000 active; in the data active = inhibition above about 35%
Jurkat NFkB conf = inhibitors of the PMA/ionomycin-induced NF-kB reporter in Jurkat cells, retest; inhibition, % at 4 µM; AID 435020; 27% of 2,700 active; shares compounds with Jurkat NFkB inh; Jurkat NF-kB luciferase, 16 h;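 active = inhibition reaching about 45% at 4 µM in either replicate, limit read from the data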
697 NFkB conf = lowers PMA/ionomycin-induced NF-kB signal in 697 B cells. 35% of 2,000 active. 697 B-cell NF-kB luciferase, 16 h. inhibition, % at 4 µM. shares compounds with 697 NFkB inh; in the data active = inhibition mostly above about 28%, no sharp cut-off; inactive = mostly below about 22%
Of the large screens only hits and unclear results are named; the others gave an inactive call (follow-up assays come after a bar, where shown).

O=C(N=C1SC2CS(=O)(=O)CC2N1c1ccc(F)cc1)C1CC1 (centres undefined)	none (no result: CHOP inh)
Nc1nc(Nc2ccccc2F)sc1C(=O)c1ccccc1	none (no result: CHOP inh) | 697 NFkB conf inactive
COc1ccc(N=Cc2c(O)[nH]c3ccccc23)cc1	none | Jurkat NFkB conf inactive | 697 NFkB conf inactive
COc1ccccc1C(=O)N(CCC1CCCN1C)c1nc2ccccc2s1 (centres undefined)	none | Jurkat NFkB conf inactive | 697 NFkB conf inactive
CCN(CC)S(=O)(=O)c1ccc(Oc2ccc(S(=O)(=O)N(CC)CC)cc2)cc1	Jurkat NFkB inh 55.0, CHOP inh 72.3, 697 NFkB inh 84.5 | Jurkat NFkB conf 74.7 | 697 NFkB conf 87.0
Cc1ccc(C2CC2c2n[nH]c(=S)n2-c2cccc(C)c2)cc1 (centres undefined)	none
COc1ccc(-c2cc(-c3ccccc3)no2)cc1	none (no result: CHOP inh) | Jurkat NFkB conf inactive | 697 NFkB conf inactive
Cc1cc2sc3ccc(C#CC4(O)CCCCC4)cc3c(=O)c2cc1C	Jurkat NFkB inh 83.3, 697 NFkB inh 88.2 (no result: CHOP inh) | Jurkat NFkB conf 96.8 | 697 NFkB conf 74.8
CC(=O)c1c(C)n(CC(=O)NCc2ccco2)c2ccccc12	none
COc1ccc2oc(C(=O)Nc3nccs3)c(C)c2c1	none (no result: CHOP inh) | Jurkat NFkB conf inactive | 697 NFkB conf inactive
Cc1ccc(-c2csc(Nc3ccccn3)n2)cc1	none (no result: CHOP inh) | Jurkat NFkB conf inactive | 697 NFkB conf inactive
N#C/C(=C\c1ccc(N2CCOCC2)cc1)c1ccccc1	none | Jurkat NFkB conf inactive | 697 NFkB conf inactive
O=C(NCCC1=CCCCC1)NC12CC3CC(CC(C3)C1)C2	none | Jurkat NFkB conf inactive
Cc1ccsc1/C=N/N=C/c1sccc1C	none (no result: CHOP inh) | Jurkat NFkB conf inactive | 697 NFkB conf inactive
Oc1cccc(/C=C/c2ccc3cccc(O)c3n2)c1	none (no result: CHOP inh) | Jurkat NFkB conf inactive | 697 NFkB conf inactive
C=CCN1C(=O)c2ccc(C(=O)N(CC)CC(=O)Nc3cc(Cl)ccc3C)cc2C1=O	none (no result: CHOP inh)
Cc1ccc(-c2cn(-c3ccccc3)c(=S)[nH]2)cc1C	none (no result: CHOP inh) | Jurkat NFkB conf inactive | 697 NFkB conf inactive
Cc1ccc(NC(=S)N2CCC(c3ccccc3)C2)c(Cl)c1 (centres undefined)	none | Jurkat NFkB conf inactive
Cc1ccc(NC(CC(=O)c2ccccc2)C(=O)O)cc1Cl (centres undefined)	none | Jurkat NFkB conf inactive | 697 NFkB conf inactive
CN(C)c1ccc(C(=O)c2ccc(N(C)C)c3ccccc23)cc1	none (no result: CHOP inh) | 697 NFkB conf inactive
c1ccc(CCNc2nc(-c3ccncc3)nc3ccccc23)cc1	none
CCOc1ccc2nc(NC(=S)N(C)C)sc2c1	none | Jurkat NFkB conf inactive | 697 NFkB conf inactive
COc1ccc(-c2csc(Nc3ccccn3)n2)cc1OC	none (no result: CHOP inh) | Jurkat NFkB conf inactive | 697 NFkB conf inactive
CCOC(=O)c1c(C)[nH]c(C(=O)OCc2ccccc2F)c1C	none (no result: CHOP inh) | Jurkat NFkB conf inactive
Cc1ccnc(N2C(=O)c3ccccc3C2=O)c1	none (no result: CHOP inh)
N=c1ccn2c(n1)O[C@H]1[C@@H](CO)[C@H](O)O[C@H]12	Jurkat NFkB inh 53.5, 697 NFkB inh 69.5 (no result: CHOP inh) | Jurkat NFkB conf 61.2 | 697 NFkB conf 61.2
Cc1sc(NC(=O)CSc2nnnn2C2CCCC2)c(C#N)c1C	none
Cn1nccc1C(=O)NC1CCCc2c1cnn2-c1ccc(C(C)(C)C)cc1 (centres undefined)	Jurkat NFkB inh 66, 697 NFkB inh 44 (no result: CHOP inh) | Jurkat NFkB conf 71 | 697 NFkB conf 103
O=C(CN1C(=O)c2ccccc2S1(=O)=O)c1ccc2c(c1)OCCO2	Jurkat NFkB inh 94, CHOP inh 94, 697 NFkB inh 93 | Jurkat NFkB conf 92 | 697 NFkB conf 92
COc1cc(SC)ccc1C(=O)Nc1nc2ccccc2[nH]1	Jurkat NFkB inh 98.6, 697 NFkB inh 92.2 (no result: CHOP inh) | Jurkat NFkB conf 97.5 | 697 NFkB conf 97.9
Cc1cc(CSc2ccccc2)ccc1NC(=O)c1ccc(CN2CCOCC2)cc1	Jurkat NFkB inh 70, 697 NFkB inh 49 | Jurkat NFkB conf 73 | 697 NFkB conf 47
CC1CCCCC1NC(=O)CNC(=O)c1cccs1 (centres undefined)	none (no result: CHOP inh)
Cc1ccc(C(=O)Nc2cccc(C(F)(F)F)c2)cc1NC(=O)c1ccno1	Jurkat NFkB inh 50.8, 697 NFkB inh 60.4 | Jurkat NFkB conf 87.0 | 697 NFkB conf 61.0
CCCCn1c(O)c(/C=C2\C=NN=C2c2ccccc2)sc1=S	none
COc1cccc(-c2cc(C(F)(F)F)nc(N3CCC(C)CC3)n2)c1	none
O=C(CCN1CCN(S(=O)(=O)c2ccc(Cl)cc2)CC1)Nc1ccc(F)cc1	none (no result: CHOP inh)
CCOC(=O)c1sc(=NC(=O)c2cccc(C)c2)n(C)c1C	none | Jurkat NFkB conf inactive
O=C(NC1=NCCS1)c1ccc(Cl)c(Cl)c1	none (no result: CHOP inh) | 697 NFkB conf inactive
NC(N)=N/N=C/c1ccc(OCc2ccccc2)cc1	none
O=C(NC(=S)Nc1ccccn1)c1ccc(-c2ccccc2)cc1	none (no result: CHOP inh) | Jurkat NFkB conf inactive | 697 NFkB conf inactive
CCN(CC)c1ccc(/C=C(\C#N)c2ccccn2)cc1	none | 697 NFkB conf inactive
O=C(Nc1ccc(N2CCCCC2)cc1)c1cc([N+](=O)[O-])cc([N+](=O)[O-])c1	none
N#Cc1c(-c2ccc(Cl)cc2)c2c([nH]c1=O)-c1ccccc1OC2	none
O=c1oc2ccccc2c2c1C(c1ccc(Cl)cc1)Nc1ccc3ccccc3c1-2 (centres undefined)	none
O=C(O)c1cccc(COc2ccc3c(c2)CCC3)c1	Jurkat NFkB inh 70.0, CHOP inh 92.6, 697 NFkB inh 61.5 | Jurkat NFkB conf 63.9 | 697 NFkB conf 45.1
COC(=O)c1ccc(NC(=O)C(=O)c2cccn2C)cc1	none | Jurkat NFkB conf inactive
C/C(N)=C(/C#N)C(=O)CSc1nnc(-c2ccccc2Br)o1	none | Jurkat NFkB conf inactive
CCOC(=O)c1sc(NC(=O)Nc2ccccc2Cl)cc1C	CHOP inh 80.1 | Jurkat NFkB conf inactive | 697 NFkB conf inactive
COc1ccc(-c2cc(CNS(=O)(=O)c3ccc(NC(C)=O)cc3)on2)cc1	none (no result: CHOP inh)
Cn1nnnc1Sc1ncnc2scc(-c3ccccc3Br)c12	none (no result: CHOP inh)
Nc1c(C(=O)O)cnc2c(-c3ccc(Cl)cc3)cnn12	none
COc1ccccc1N1CCN(C(=O)c2ccc(-c3nc4ccccc4s3)o2)CC1	none (no result: CHOP inh)
CN1CCC(N(C)C(=O)c2ccc(Cl)c(S(=O)(=O)Nc3cc(Cl)ccc3Cl)c2)CC1	none (no result: CHOP inh)
Cc1nc(C)c(-c2csc(Nc3ccccn3)n2)s1	none (no result: CHOP inh) | 697 NFkB conf inactive
COc1ccc(CCNc2ncnc3sc(C)cc23)cc1OC	Jurkat NFkB inh 60.9, 697 NFkB inh 68.3 (no result: CHOP inh) | Jurkat NFkB conf 73.4 | 697 NFkB conf 83.2
CC(C)(C)C(=O)Nc1ccc(C(=O)OC2CCCCC2)cc1	none | Jurkat NFkB conf inactive | 697 NFkB conf inactive
CCN1CC(C)C(O)(c2ccccc2)CC1C (centres undefined)	none
